Experimental data published in publication PMC3248997 (Bioorganic & medicinal chemistry, 2011).
Where two headings read alike, the source gives them in different places.

Key:
[1] = intracerebroventricular injection of 10 nmol; cited from earlier work
[2] = cited from earlier work
[3] = test system: COX-2 in murine macrophages; conditions: unclear which pyrazolone(s) were added; cited from earlier work
[4] = test system: COX-2 in primary human leukocytes; conditions: unclear which pyrazolone(s) were added; cited from earlier work
[5] = cited from earlier work; remark: listed apart in the source
[6] = test system: COX activity (PGE2 and 6-keto-PGF1α formation) in brain homogenates; test: Inhibition of COX activity in tissue extract; assay type: biochemical, C57BL/6 mice
Summary of the method: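 C57BL/6 mouse brain homogenate prepared on ice in 50 mM Tris pH 7.4 with 1 mM phenol and protease inhibitors. 20 µg homogenate preincubated with test compound or vehicle. 150 µM arachidonic acid added at 37°C. Stopped after 5 min by acidifying to pH 2.5 with formic acid and chilling. Prostanoids extracted with ethyl acetate/hexane (7:1). PGE2 and 6-keto-PGF1α quantified by GC-MS/MS.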

[7] = test system: PGE2 formation in brain tissue from COX-1−/− mice; assay type: biochemical; conditions: 0.8 µM; brain tissue from LPS stimulated COX-1−/− mice
[8] = in vivo

## CCCCC/C=C\C/C=C\C/C=C\C/C=C\CCCC(=O)Nc1ccc(O)cc1 [AM404, N-arachidonoylaminophenol]
[1]
  antinociception: Antinociception was observed

## Cc1c(N(C)CS(=O)(=O)[O-])c(=O)n(-c2ccccc2)n1C.[Na+] [compound 1, sodium N-(2,3-dimethyl-5-oxo-1-phenyl-3-pyrazolin-4-yl)-N-methylaminomethanesulphonate]
[2]; following intravenous administration
  time detectable in the serum: about 15 min
[2]; oral intake
  detectability in the serum after oral intake: not detectable
[3]
  activity against COX-2: approximately 12 µg ml^−1
[4]
  activity against COX-2: ~21 µg/mL

## CNc1c(C)n(C)n(-c2ccccc2)c1=O [compound 2, 4-methylaminoantipyrine]
[2]; after oral administration of dipyrone
  bioavailability: 85%
[2]
  average elimination half-life (t1/2): 2.6 to 3.5 h
[2]; time to maximal systemic concentrations
  tmax: 1.2 to 2.0 h
[5]
  concentration in the cerebrospinal fluid: 5000 to 30000 ng/mL

## Cc1c(N)c(=O)n(-c2ccccc2)n1C [compound 3, 4-aminoantipyrine]
[5]
  concentration in the cerebrospinal fluid: 1000 to 7000 ng/mL

## CCCCC/C=C\C/C=C\C/C=C\C/C=C\CCCC(=O)N(C)c1c(C)n(C)n(-c2ccccc2)c1=O [compound 5, (5Z,8Z,11Z,14Z)-Icosa-5,8,11,14-tetraenoic acid (1,5-dimethyl-3-oxo-2-phenyl-2,3-dihydro-1H-pyrazol-4-yl)-methyl-amide]
[6]; inhibition of PGE2 formation in mouse brain homogenates
  lowering of IC50 by the FAAH inhibitor URB532: more than 200 fold
[7]
  formation of PGE2: did not observe any formation of PGE2
Dipyrone for 5 days
  formation in brain of FAAH−/− mice as compared to wild type mice: less than 2%
Representative chromatogram, Figure 9 B
  amount in mouse brain cell homogenates: 2.4 pg/sample

## CCCCC/C=C\C/C=C\C/C=C\C/C=C\CCCC(=O)Nc1c(C)n(C)n(-c2ccccc2)c1=O [compound 6, (5Z,8Z,11Z,14Z)-Icosa-5,8,11,14-tetraenoic acid (1,5-dimethyl-3-oxo-2-phenyl-2,3-dihydro-1H-pyrazol-4-yl)-amide]
[6]; brain homogenates, concentration range 100 nM to 100 µM
  effect on PGE2 formation: no effect
[8]; C57BL/6, mouse
  amount in mouse brain cell homogenates: 39 pg/sample
[8]; FAAH−/− knockout compared with wild type (C57BL/6), mouse, 5 days
  formation in brain of FAAH−/− mice as compared to wild type mice: about 6%
